Reference: ChEMBL document CHEMBL5724801, “EUbOPEN Chemogenomics Library - Multiplex” (2024)
Where “and” joins values, the source holds several entries; their conditions need not be identical. Equal values may be shown once.

System: HEK-293T
Assay: Multiplex assay against HEK293T
Format: toxicity, cell-based
Conditions: human
Method in brief: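 Compound was added to live cells that had been stained at seeding with Hoechst33342, BioTracker Green Microtubule Cytoskeleton Dye, MitoTracker Red and Annexin V Alexa Fluor 680, and imaging followed on a CQ1 microscope at 37°C and 5% CO2. CellPathfinder machine-learning gating divided cells into Hoechst high-intensity objects or normal cells, normal cells into healthy, pyknosed or fragmented nuclei, and pyknosed cells into mitotic or apoptotic. Tubulin, mitochondrial-mass and membrane-permeability phenotypes are per cents of healthy-nucleus cells.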

[1] = 12 h, 1 µM, compound concentration 1 uM
[2] = 12 h, 10 µM, compound concentration 10 uM
[3] = 24 h, 1 µM, compound concentration 1 uM
[4] = 24 h, 10 µM, compound concentration 10 uM
[5] = 48 h, 1 µM, compound concentration 1 uM
[6] = 48 h, 10 µM, compound concentration 10 uM

Structure (SMILES): COCCn1c(C)c(C)s/c1=N\C(=O)C1C(C)(C)C1(C)C
- Population Apoptotic (%) [1]: 37% and 41%
- Population Fragmented Nuclei (%) [1]: 10% and 5%
- Population Healthy Nuclei (%) [1]: 77% and 82%
- Population Hoechst High Intensity Objects (%) [1]: 6% and 4%
- Population Membrane Permeable-Phenotype (%) [1]: 0%
- Population Mitochondria Different-Phenotype (%) [1]: 45% and 77%
- Population Mitotic Cells (%) [1]: 62% and 58%
- Population Normal (%) [1]: 93% and 95%
- Population Pyknosed Nuclei (%) [1]: 12%
- Population Tubulin-Different-Phenotype (%) [1]: 29% and 26%
- Total Cell Count [1]: 335 and 304
- Population Apoptotic (%) [2]: 77% and 53%
- Population Healthy Nuclei (%) [2]: 52% and 75%
- Population Hoechst High Intensity Objects (%) [2]: 18% and 11%
- Population Membrane Permeable-Phenotype (%) [2]: 0%
- Population Mitochondria Different-Phenotype (%) [2]: 91% and 72%
- Population Mitotic Cells (%) [2]: 22% and 46%
- Population Normal (%) [2]: 81% and 88%
- Population Pyknosed Nuclei (%) [2]: 13% and 16%
- Population Tubulin-Different-Phenotype (%) [2]: 67% and 38%
- Population Apoptotic (%) [3]: 19% and 35%
- Population Fragmented Nuclei (%) [3]: 7% and 8%
- Population Healthy Nuclei (%) [3]: 81%
- Population Hoechst High Intensity Objects (%) [3]: 4% and 7%
- Population Membrane Permeable-Phenotype (%) [3]: 0%
- Population Mitochondria Different-Phenotype (%) [3]: 26% and 47%
- Population Mitotic Cells (%) [3]: 80% and 64%
- Population Normal (%) [3]: 95% and 92%
- Population Pyknosed Nuclei (%) [3]: 11% and 10%
- Population Tubulin-Different-Phenotype (%) [3]: 20% and 17%
- Total Cell Count [3]: 447 and 383
- Population Apoptotic (%) [4]: 71% and 45%
- Population Fragmented Nuclei (%) [4]: 30% and 11%
- Population Healthy Nuclei (%) [4]: 61% and 75%
- Population Hoechst High Intensity Objects (%) [4]: 15% and 7%
- Population Membrane Permeable-Phenotype (%) [4]: 0%
- Population Mitochondria Different-Phenotype (%) [4]: 53% and 62%
- Population Mitotic Cells (%) [4]: 28% and 54%
- Population Normal (%) [4]: 84% and 92%
- Population Pyknosed Nuclei (%) [4]: 8% and 13%
- Population Tubulin-Different-Phenotype (%) [4]: 36% and 30%
- Population Apoptotic (%) [5]: 20% and 45%
- Population Fragmented Nuclei (%) [5]: 13% and 11%
- Population Healthy Nuclei (%) [5]: 75% and 81%
- Population Hoechst High Intensity Objects (%) [5]: 3%
- Population Membrane Permeable-Phenotype (%) [5]: 0%
- Population Mitochondria Different-Phenotype (%) [5]: 22% and 31%
- Population Mitotic Cells (%) [5]: 79% and 55%
- Population Normal (%) [5]: 96% and 97%
- Population Pyknosed Nuclei (%) [5]: 11% and 7%
- Population Tubulin-Different-Phenotype (%) [5]: 14% and 12%
- Total Cell Count [5]: 649 and 567
- Population Apoptotic (%) [6]: 60% and 38%
- Population Fragmented Nuclei (%) [6]: 18% and 13%
- Population Healthy Nuclei (%) [6]: 73% and 79%
- Population Hoechst High Intensity Objects (%) [6]: 2% and 4%
- Population Membrane Permeable-Phenotype (%) [6]: 2% and 0%
- Population Mitochondria Different-Phenotype (%) [6]: 30% and 46%
- Population Mitotic Cells (%) [6]: 40% and 61%
- Population Normal (%) [6]: 97% and 95%
- Population Pyknosed Nuclei (%) [6]: 8% and 6%
- Population Tubulin-Different-Phenotype (%) [6]: 31% and 24%
- Total Cell Count [6]: 191 and 493

Structure (SMILES): N#Cc1cc(F)cc(-c2nc(-c3ccc(F)cn3)no2)c1
- Population Apoptotic (%) [1]: 38% and 64%
- Population Fragmented Nuclei (%) [1]: 10% and 6%
- Population Healthy Nuclei (%) [1]: 76% and 77%
- Population Hoechst High Intensity Objects (%) [1]: 5% and 8%
- Population Membrane Permeable-Phenotype (%) [1]: 0%
- Population Mitochondria Different-Phenotype (%) [1]: 41% and 55%
- Population Mitotic Cells (%) [1]: 61% and 36%
- Population Normal (%) [1]: 95% and 91%
- Population Pyknosed Nuclei (%) [1]: 12% and 15%
- Population Tubulin-Different-Phenotype (%) [1]: 25% and 22%
- Total Cell Count [1]: 280 and 342
- Population Apoptotic (%) [2]: 45%
- Population Fragmented Nuclei (%) [2]: 10% and 8%
- Population Healthy Nuclei (%) [2]: 73% and 77%
- Population Hoechst High Intensity Objects (%) [2]: 4% and 10%
- Population Membrane Permeable-Phenotype (%) [2]: 0%
- Population Mitochondria Different-Phenotype (%) [2]: 51% and 61%
- Population Mitotic Cells (%) [2]: 55% and 54%
- Population Normal (%) [2]: 95% and 89%
- Population Pyknosed Nuclei (%) [2]: 16% and 13%
- Population Tubulin-Different-Phenotype (%) [2]: 29% and 22%
- Total Cell Count [2]: 383 and 269
- Population Apoptotic (%) [3]: 43% and 48%
- Population Fragmented Nuclei (%) [3]: 9% and 7%
- Population Healthy Nuclei (%) [3]: 77% and 82%
- Population Hoechst High Intensity Objects (%) [3]: 6% and 7%
- Population Membrane Permeable-Phenotype (%) [3]: 0%
- Population Mitochondria Different-Phenotype (%) [3]: 19% and 36%
- Population Mitotic Cells (%) [3]: 56% and 51%
- Population Normal (%) [3]: 93% and 92%
- Population Pyknosed Nuclei (%) [3]: 12% and 9%
- Population Tubulin-Different-Phenotype (%) [3]: 12% and 15%
- Total Cell Count [3]: 353 and 463
- Population Apoptotic (%) [4]: 41% and 39%
- Population Fragmented Nuclei (%) [4]: 10%
- Population Healthy Nuclei (%) [4]: 74% and 79%
- Population Hoechst High Intensity Objects (%) [4]: 4% and 8%
- Population Membrane Permeable-Phenotype (%) [4]: 0%
- Population Mitochondria Different-Phenotype (%) [4]: 34% and 40%
- Population Mitotic Cells (%) [4]: 58% and 60%
- Population Normal (%) [4]: 95% and 91%
- Population Pyknosed Nuclei (%) [4]: 14% and 9%
- Population Tubulin-Different-Phenotype (%) [4]: 18% and 12%
- Total Cell Count [4]: 479 and 363
- Population Apoptotic (%) [5]: 35% and 27%
- Population Fragmented Nuclei (%) [5]: 15% and 11%
- Population Healthy Nuclei (%) [5]: 77% and 81%
- Population Hoechst High Intensity Objects (%) [5]: 1% and 0%
- Population Membrane Permeable-Phenotype (%) [5]: 1%
- Population Mitochondria Different-Phenotype (%) [5]: 16% and 18%
- Population Mitotic Cells (%) [5]: 64% and 72%
- Population Normal (%) [5]: 98% and 99%
- Population Pyknosed Nuclei (%) [5]: 6%
- Population Tubulin-Different-Phenotype (%) [5]: 11% and 10%
- Total Cell Count [5]: 585 and 715
- Population Apoptotic (%) [6]: 39% and 48%
- Population Fragmented Nuclei (%) [6]: 16%
- Population Healthy Nuclei (%) [6]: 75% and 77%
- Population Hoechst High Intensity Objects (%) [6]: 1% and 4%
- Population Membrane Permeable-Phenotype (%) [6]: 1%
- Population Mitochondria Different-Phenotype (%) [6]: 18% and 22%
- Population Mitotic Cells (%) [6]: 60% and 51%
- Population Normal (%) [6]: 98% and 95%
- Population Pyknosed Nuclei (%) [6]: 8% and 5%
- Population Tubulin-Different-Phenotype (%) [6]: 9% and 11%
- Total Cell Count [6]: 643 and 501

Structure (SMILES): Cc1noc(-c2ccc(-c3ccc(CC(=O)O)cc3)cc2)c1NC(=O)O[C@H](C)c1ccccc1Cl
- Population Apoptotic (%) [1]: 29% and 59%
- Population Fragmented Nuclei (%) [1]: 7% and 4%
- Population Healthy Nuclei (%) [1]: 79% and 77%
- Population Hoechst High Intensity Objects (%) [1]: 5% and 11%
- Population Membrane Permeable-Phenotype (%) [1]: 0%
- Population Mitochondria Different-Phenotype (%) [1]: 38% and 69%
- Population Mitotic Cells (%) [1]: 70% and 40%
- Population Normal (%) [1]: 94% and 88%
- Population Pyknosed Nuclei (%) [1]: 13% and 17%
- Population Tubulin-Different-Phenotype (%) [1]: 29% and 28%
- Total Cell Count [1]: 403 and 296
- Population Apoptotic (%) [2]: 51% and 41%
- Population Fragmented Nuclei (%) [2]: 11% and 8%
- Population Healthy Nuclei (%) [2]: 68% and 72%
- Population Hoechst High Intensity Objects (%) [2]: 7% and 14%
- Population Membrane Permeable-Phenotype (%) [2]: 0%
- Population Mitochondria Different-Phenotype (%) [2]: 72% and 69%
- Population Mitotic Cells (%) [2]: 48% and 58%
- Population Normal (%) [2]: 92% and 85%
- Population Pyknosed Nuclei (%) [2]: 20% and 18%
- Population Tubulin-Different-Phenotype (%) [2]: 65% and 34%
- Total Cell Count [2]: 295 and 341
- Population Apoptotic (%) [3]: 22% and 40%
- Population Fragmented Nuclei (%) [3]: 10% and 9%
- Population Healthy Nuclei (%) [3]: 79% and 80%
- Population Hoechst High Intensity Objects (%) [3]: 5% and 7%
- Population Membrane Permeable-Phenotype (%) [3]: 0%
- Population Mitochondria Different-Phenotype (%) [3]: 23% and 42%
- Population Mitotic Cells (%) [3]: 77% and 60%
- Population Normal (%) [3]: 94% and 92%
- Population Pyknosed Nuclei (%) [3]: 9%
- Population Tubulin-Different-Phenotype (%) [3]: 17% and 20%
- Total Cell Count [3]: 570 and 378
- Population Apoptotic (%) [4]: 39% and 32%
- Population Fragmented Nuclei (%) [4]: 7% and 9%
- Population Healthy Nuclei (%) [4]: 76% and 75%
- Population Hoechst High Intensity Objects (%) [4]: 8% and 16%
- Population Membrane Permeable-Phenotype (%) [4]: 1% and 0%
- Population Mitochondria Different-Phenotype (%) [4]: 58% and 53%
- Population Mitotic Cells (%) [4]: 60% and 68%
- Population Normal (%) [4]: 91% and 83%
- Population Pyknosed Nuclei (%) [4]: 16% and 15%
- Population Tubulin-Different-Phenotype (%) [4]: 47% and 38%
- Total Cell Count [4]: 352 and 390
- Population Apoptotic (%) [5]: 17% and 35%
- Population Fragmented Nuclei (%) [5]: 11% and 12%
- Population Healthy Nuclei (%) [5]: 82% and 76%
- Population Hoechst High Intensity Objects (%) [5]: 4%
- Population Membrane Permeable-Phenotype (%) [5]: 1% and 0%
- Population Mitochondria Different-Phenotype (%) [5]: 20% and 34%
- Population Mitotic Cells (%) [5]: 82% and 64%
- Population Normal (%) [5]: 95%
- Population Pyknosed Nuclei (%) [5]: 5% and 10%
- Population Tubulin-Different-Phenotype (%) [5]: 14% and 21%
- Total Cell Count [5]: 930 and 494
- Population Apoptotic (%) [6]: 38% and 46%
- Population Fragmented Nuclei (%) [6]: 10% and 13%
- Population Healthy Nuclei (%) [6]: 79% and 74%
- Population Hoechst High Intensity Objects (%) [6]: 6% and 10%
- Population Membrane Permeable-Phenotype (%) [6]: 0% and 1%
- Population Mitochondria Different-Phenotype (%) [6]: 40% and 35%
- Population Mitotic Cells (%) [6]: 61% and 53%
- Population Normal (%) [6]: 93% and 89%
- Population Pyknosed Nuclei (%) [6]: 10% and 11%
- Population Tubulin-Different-Phenotype (%) [6]: 33% and 25%
- Total Cell Count [6]: 445 and 508
